In publication PMC5725227 (Pharmaceutical research, 2014):

How the values were obtained:
[1] = tested on: A549 cells; test: In-vitro cytotoxicity, crystal violet dye assay; format: cell-based, human
[2] = Plasma pharmacokinetics after i.v. administration; format: in vivo, BALB/c mice; details: DIM-P, 5.0 mg/kg equivalent of DIM-P
How it was run: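 BALB/c mice, randomized (n = 6 per group) and fasted overnight, received a single i.v. dose (DIM-P equivalent 5.0 mg/kg). Plasma was deproteinized with acetonitrile and spun 15 min at 10,000 g. Analysis was C18 HPLC with acetonitrile:water 90:10 at 1.0 mL/min, UV 242 nm. Parameters were derived non-compartmentally.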

## CC(=O)O[C@@]12CO[C@@H]1C[C@H](O)[C@@]1(C)C(=O)[C@H](O)C3=C(C)[C@@H](OC(=O)[C@H](O)[C@@H](NC(=O)OC(C)(C)C)c4ccccc4)C[C@@](O)([C@@H](OC(=O)c4ccccc4)[C@H]21)C3(C)C [Doc, Docetaxel, reference compound]
[1]; Homo sapiens, A549, 72 h
  IC50: 0.02 ± 0.01 µM

## c1ccc(-c2ccc(C(c3c[nH]c4ccccc34)c3c[nH]c4ccccc34)cc2)cc1 [DIM-P, DIM-C-pPhC6H5]
[1]; A549 cells, 72 h
  IC50: 6.8 ± 0.7 µM
[2]
  Cl: 37.74 ± 10.4 mL/kg/h
  Cmax: 216.25 ± 23.59 µg/mL
  K10-HL: 2.98 ± 0.65 hr^−1
  MRT: 2.79 ± 1.02 h
  Vss: 185.98 ± 29.89 mL/kg
[2]; non-compartment analysis
  AUC0–24: 124.22 ± 13.65 µg·h/mL
